Measurements taken from ChEMBL document CHEMBL2034883, “Asperjinone, a nor-neolignan, and terrein, a suppressor of ABCG2-expressing breast cancer cells, from thermophilic Aspergillus terreus” (J Nat Prod, 2012).
Calls of active or inactive are those of the source. No cut-off for these calls is given here.

What was measured:
MCF7 [1] = experiment: Cytotoxicity against human MCF7 cells at 100 uM after 96 hrs by MTT assay; type: functional, cell-based
MCF7 [2] = experiment: Growth inhibition of human MCF7 cells at 1 nM after 96 hrs by MTT assay; type: functional; details: MCF7, 96 h, read-out: GI
PANC-1 = experiment: Cytotoxicity against human PANC1 cells after 96 hrs by MTT assay; type: functional, cell-based; details: PANC-1, 96 h
HepG2 = experiment: Cytotoxicity against human HepG2 cells after 96 hrs by MTT assay; type: functional, cell-based; details: HepG2, 96 h
MCF7 [3] = experiment: Induction of apoptosis in human MCF7 cells assessed as viable cells at 1 nM after 96 hrs by annexinV/propidium iodide staining-based flow cytometric analysis (reference value: 89 %); type: functional; details: MCF7, 96 h, read-out: Activity
MCF7 [4] = experiment: Induction of apoptosis in human MCF7 cells assessed as early apoptotic cells at 1 nM after 96 hrs by annexinV/propidium iodide staining-based flow cytometric analysis (reference value: 3.05 %); type: functional
MCF7 [5] = experiment: Induction of apoptosis in human MCF7 cells assessed as late apoptotic cells at 1 nM after 96 hrs by annexinV/propidium iodide staining-based flow cytometric analysis (reference value: 5.02 %); type: functional
MCF7 [6] = experiment: Induction of apoptosis in human MCF7 cells assessed as necrotic cells at 1 nM after 96 hrs by annexinV/propidium iodide staining-based flow cytometric analysis (reference value: 2.89 %); type: functional
MCF7 [7] = experiment: Induction of apoptosis in human MCF7 cells assessed as viable cells at 10 nM after 96 hrs by annexinV/propidium iodide staining-based flow cytometric analysis (reference value: 89 %); type: functional; details: MCF7, 96 h, read-out: Activity
MCF7 [8] = experiment: Induction of apoptosis in human MCF7 cells assessed as early apoptotic cells at 10 nM after 96 hrs by annexinV/propidium iodide staining-based flow cytometric analysis (reference value: 3.05 %); type: functional
MCF7 [9] = experiment: Induction of apoptosis in human MCF7 cells assessed as late apoptotic cells at 10 nM after 96 hrs by annexinV/propidium iodide staining-based flow cytometric analysis (reference value: 5.02 %); type: functional
MCF7 [10] = experiment: Induction of apoptosis in human MCF7 cells assessed as necrotic cells at 10 nM after 96 hrs by annexinV/propidium iodide staining-based flow cytometric analysis (reference value: 2.89 %); type: functional
MCF7 [11] = experiment: Induction of apoptosis in human MCF7 cells assessed as caspase 7 cleavage at 1 nM after 96 hrs by Western blot analysis; type: functional, cell-based
In short: (§1)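 MCF-7 cells (2.0 × 10^5) exposed to 1 nM for 24, 48, 72 and 96 h; 10 nM paclitaxel as control. Lysed in RIPA (pH 8) with protease and phosphatase inhibitors; 40 μg protein per lane run on 10% SDS-PAGE and transferred to PVDF. Blocked in 5% milk/TBST 1 h; primary antibody overnight at 4 °C. Anti-ABCG2 1:100, anti-PARP and anti-caspase-7 each 1:1000. ECL detection.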

MCF7 [12] = experiment: Induction of apoptosis in human MCF7 cells assessed as PARP cleavage at 1 nM after 96 hrs by Western blot analysis; type: functional, cell-based; in short: as §1
MCF7 [13] = experiment: Down regulation of ABCG2 expression in human MCF7 cells at 1 nM after 96 hrs by Western blot analysis; type: functional, cell-based; in short: as §1
MCF7 [14] = experiment: Cytotoxicity against ABCG2-positive human MCF7 cells at 1 nM after 96 hrs by Western blot analysis; type: functional, cell-based; details: in the assay text read “FACS analysis” for “Western blot analysis”
In short: (§2)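 ABCG2+ subpopulation counted by flow cytometry. MCF-7 cells (2.0 × 10^4) treated 96 h, trypsinized, washed in PBS and resuspended in HBSS with 2% FBS and 10 mM HEPES (10^6/100 μL). Labelled with anti-ABCG2 (5D3) for 30 min, then PE anti-mouse IgG for 15 min. PI (2 μg/mL) added to exclude dead cells. Total ABCG2+ cell number reported as mean ± SD of at least three independent experiments.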

MCF7 [15] = experiment: Cytotoxicity against ABCG2-positive human MCF7 cells at 10 nM after 96 hrs by Western blot analysis; type: functional, cell-based; details: in the assay text read “FACS analysis” for “Western blot analysis”; in short: as §2
MCF7 [16] = experiment: Cytotoxicity against ABCG2-positive human MCF7 cells after 96 hrs by Western blot analysis; type: functional, cell-based; details: in the assay text read “FACS analysis” for “Western blot analysis”; in short: as §2
MCF7 [17] = experiment: Cytotoxicity against human MCF7 cells assessed as suppression of SP-positive cells at 1 nM after 90 mins by Hoechst staining-based FACS analysis (reference value: 2.71%); type: functional
In short: (§3)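 Side-population assay. MCF-7 cells (1 × 10^6) trypsinized, washed three times in PBS and resuspended in HBSS with 2% FBS and 10 mM HEPES. Incubated with Hoechst 33342 (5 μg/mL) at 37 °C for 90 min with or without compound (1 or 10 nM). FTC (10 μM) used as control. SP fraction gated by flow cytometry. At least three independent experiments.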

MCF7 [18] = experiment: Cytotoxicity against human MCF7 cells assessed as suppression of SP-positive cells at 10 nM after 90 mins by Hoechst staining-based FACS analysis (reference value: 2.71%); type: functional; in short: as §3
MCF7 [19] = experiment: Inhibition of PI3K-mediated Akt phosphorylation at Ser473 in human MCF7 cells at 1 nM after 6 hrs by Western blot analysis; type: cell-based
In short: (§4)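 MCF-7 cells (2.0 × 10^5) exposed to 1 nM for 1, 3 and 6 h; 10 μM LY294002 as positive control. RIPA lysates, 40 μg per lane, 10% SDS-PAGE and PVDF transfer. Probed overnight at 4 °C with anti-Akt and anti-phospho-Akt Ser473 (1:1000 each), with β-actin (1:10000) as loading control. ECL detection.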

MCF7 [20] = experiment: Down regulation of Akt expression in human MCF7 cells at 1 nM after 6 hrs by Western blot analysis; type: functional, cell-based; in short: as §4
MCF7 [21] = experiment: Cytotoxicity against human MCF7 cells after 48 hrs by MTT assay; details: MCF7, 48 h
MCF7 [22] = experiment: Down regulation of ABCG2 expression in human MCF7 cells at 1 nM after 96 hrs by Western blot analysis
MCF7 [23] = experiment: Cytotoxicity against human MCF7 cells assessed as suppression of SP-positive cells at 10 uM after 90 mins by Hoechst staining-based FACS analysis (reference value: 2.71%); type: functional

## COC(=O)c1cc(O)cc(OC)c1Oc1c(Cl)c(C)c(Cl)c(O)c1C(=O)O
MCF7 [1]
  Activity: inactive

## CC1(C)OC1Cc1cc(CC2=C(c3ccc(O)cc3)C(=O)OC2=O)ccc1O (configuration not stated)
MCF7 [1]
  Activity: inactive

## COC(=O)c1cc(O)cc(OC)c1Oc1cc(C)cc(O)c1C(=O)O
MCF7 [1]
  Activity: inactive

## COC(=O)[C@]1(Cc2ccc3c(c2)C[C@H](C(C)(C)O)O3)OC(=O)C(O)=C1c1ccc(O)cc1
MCF7 [1]
  Activity: inactive

## COC(=O)[C@@]1(Cc2ccc(O)c(CC=C(C)C)c2)OC(=O)C(O)=C1c1ccc(O)cc1
MCF7 [1]
  Activity: inactive

## COC(=O)c1cc(O)cc(OC)c1Oc1c(Cl)c(C)c(Cl)c(O)c1C(=O)OC
MCF7 [1]
  Activity: inactive

## C/C=C/C1=CC(=O)[C@@H](O)[C@@H]1O [TERREIN]
MCF7 [2]
  inhibition of growth at 0.001 µM: 70%
PANC-1
  IC50: 9800 nM
HepG2
  IC50: 66.8 nM
MCF7 [3]
  viability at 0.001 µM: 59.7%
MCF7 [4]
  Activity: 29.6%
MCF7 [5]
  Activity: 8.89%
MCF7 [6]
  Activity: 1.89%
MCF7 [7]
  viability at 0.01 µM: 65.6%
MCF7 [8]
  Activity: 24%
MCF7 [9]
  Activity: 7.92%
MCF7 [10]
  Activity: 2.48%
MCF7 [11]
  Activity: Active
MCF7 [12]
  Activity: Active
MCF7 [13]
  Activity: Active
MCF7 [14]
  Activity: Active
MCF7 [15]
  Activity: Active
MCF7 [16]
  Activity: Dose-dependent effect
MCF7 [17]
  Activity: 0.77%
MCF7 [18]
  Activity: 0.89%
MCF7 [19]
  inhibition: Active
MCF7 [20]
  Activity: Active
MCF7 [21]
  IC50: 1.1 nM
MCF7 [22]
  Activity: Active

## COC(=O)c1cc(O)cc(OC)c1C(=O)c1c(O)c(Cl)c(C)c(Cl)c1O
MCF7 [1]
  Activity: inactive

## COc1cc(COC(C)=O)cc2c1C(=O)c1c(O)cc(O)cc1C2=O
MCF7 [1]
  Activity: inactive

## COc1cc(O)cc(C(=O)O)c1C(=O)c1c(O)c(Cl)c(C)c(Cl)c1O
MCF7 [1]
  Activity: inactive

## CC(=O)O[C@H]1C(=O)[C@@]2(C)[C@H]([C@H](OC(=O)c3ccccc3)[C@]3(O)C[C@H](OC(=O)[C@H](O)[C@@H](NC(=O)c4ccccc4)c4ccccc4)C(C)=C1C3(C)C)[C@]1(OC(C)=O)CO[C@@H]1C[C@@H]2O [PACLITAXEL]
MCF7 [7]
  viability at 0.01 µM: 72.1%
MCF7 [8]
  Activity: 15.6%
MCF7 [9]
  Activity: 9.34%
MCF7 [10]
  Activity: 2.91%
MCF7 [16]
  Activity: Dose-dependent effect
MCF7 [17]
  Activity: 1.71%
MCF7 [18]
  Activity: 1.65%

## COc1cc(O)cc2c1C(=O)c1c(O)cc(C)cc1C2=O
MCF7 [1]
  Activity: inactive

## COC(=O)[C@]1(Cc2ccc3c(c2)C[C@H](O)C(C)(C)O3)OC(=O)C(O)=C1c1ccc(O)cc1
MCF7 [1]
  Activity: inactive

## COc1ccc2c3c([nH]c2c1)[C@H](C=C(C)C)N1C(=O)[C@@H]2CCCN2C(=O)[C@@H]1C3 [FUMITREMORGIN]
MCF7 [23]
  Activity: 0.81%
